Most compounds without a hit are left out; they make up all but 3.9% or so of the library.
UPR XBP1 act = activators of adaptive XBP1 UPR arm, primary screen, cell-based, CHO-XBP1 luciferase reporter, luminescence, uHTS; IRE1-XBP1 UPR activation; percent of tunicamycin response, DMSO as zero; activation, % at 20 µM; hit rate 0.33% among 330,000; AID 463104, 2010;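 active means versus positive control, 20 µM dose yields 30% or more activation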;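 further: 100% = tunicamycin at 10 µg/mL and 0% = DMSO only wells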
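Material: CHO-XBP1 cells stably carrying IRE1-XBP1-driven luciferase reporter / Amount: 1000 cells per well / Compound: 20 µM, 1% DMSO / Times: 6 h treatment, 37 °C / Detection: luciferase luminescence / Measure: % activation of reporter signal versus tunicamycin and DMSO controls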
CHOP UPR activ = activators of apoptotic CHOP UPR arm, primary screen, cell-based, CHO-CHOP luciferase reporter, luminescence, uHTS. hit rate 0.34% among 330,000. activation, % at 10 µM. AID 449763, 2010. UPR activation; percent of tunicamycin response over DMSO baseline;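 active means at 10 µM dose, activation of 40% or more, normalized to positive control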;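 further: 100% = tunicamycin at 10 µg/mL and 0% = DMSO alone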
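System: CHO-CHOP luciferase reporter cell line; amount: 500 cells/well; buffer or medium: F12 medium containing 10% fetal bovine serum; incubation: 6 h compound exposure at 37 °C after overnight seeding; measured by: luciferase luminescence after 10 min with Steady-Glo reagent; evaluation: % reporter activation, DMSO baseline versus tunicamycin full activation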
tim10-1 inh = growth inhibitors of tim10-1 mutant yeast, primary screen, luminescence, uHTS | S. cerevisiae tim10-1 ts strain growth, BacTiter-Glo, 24 h | inhibition, % at 20 µM | hit rate 2.2% among 330,000 | AID 463190, 2010;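 active means inhibition of at least 40%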;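 further: mutant grown at 25 °C; 0% = DMSO wells with yeast and 100% = wells holding no yeast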
tim23-1 inh = growth inhibitors of tim23-1 mutant yeast, primary screen, luminescence, uHTS | S. cerevisiae tim23-1 growth, BacTiter-Glo luminescence, 24 h | inhibition, % at 20 µM | hit rate 1.3% among 330,000 | AID 463212, 2010;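 active means growth inhibition of the mutant yeast at or above 50%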;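 further: temperature-sensitive mutant grown at 25 °C; plate controls were DMSO-treated mutant yeast for no effect and medium wells lacking yeast for full effect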
TIM10 inh = growth inhibitors of isogenic TIM10 control yeast, primary screen, counter-screen for tim10-1 yeast inhibitor project, luminescence, uHTS. hit rate 1.4% among 330,000. S. cerevisiae TIM10 strain growth, BacTiter-Glo luminescence, 24 h. inhibition, % at 10 µM;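 active means inhibition of 40% or more at the single tested concentration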;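 further: wild-type TIM10 isogenic control strain grown at permissive 25 °C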
tim10-1 confirm = growth inhibitors of tim10-1 mutant yeast, confirmation, single concentration, luminescence, S. cerevisiae; shares compounds with tim10-1 inh; S. cerevisiae tim10-1 ts strain growth, BacTiter-Glo, 24 h; inhibition, % at 20 µM; hit rate 56% among 7,400;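 active means inhibition of yeast growth at or above a set limit in either of two repeat tests at 20 µM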;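 further: tim10-1 mutant grown at permissive 25 °C to find synthetic lethal compounds; 0% = DMSO yeast wells and 100% = medium wells without yeast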
tim10 confirm = growth inhibitors of wild-type TIM10 yeast, confirmation, counter-screen for tim10-1 synthetic lethality project, single concentration, luminescence, S. cerevisiae. inhibition, % at 10 µM. hit rate 63% among 4,600. S. cerevisiae tim10 strain growth, BacTiter-Glo luminescence, 24 h. shares compounds with TIM10 inh;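 active means inhibition of yeast growth at or above a set limit in either of two replicates at 10 µM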;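 further: this counterscreen used the strain with wild-type TIM10; 0% = yeast with DMSO and 100% = medium wells lacking yeast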
The depositor's hits bear a star; · = not tested or not shown.

SMILES | UPR XBP1 act | CHOP UPR activ | tim10-1 inh | tim23-1 inh | TIM10 inh | tim10-1 confirm | tim10 confirm
c1ccc(C2Nc3ccccc3-c3nc4ccccc4n32)cc1 (stereo not drawn) | 2.6 | 0.4 | 40.8* | 37.5 | 46.8* | 23.2 | 34.7*
O=C(COc1ncnc2ccccc12)Nc1ccc(S(=O)(=O)N2CCOCC2)cc1 | 1.8 | -0.3 | 14.4 | 7.9 | 3.9 | · | ·
O=C(Nc1ccccc1N1CCN(C(=O)c2ccc(Cl)cc2)CC1)c1cccc([N+](=O)[O-])c1 | -5.5 | 4.2 | 41.6* | 31.9 | 20.1 | 13.3 | ·
COC(=O)c1ccccc1NC(=O)CNc1ccc(F)c(S(=O)(=O)N2CCOCC2)c1 | -2.7 | 0.5 | 21.1 | 22.2 | 18.0 | · | ·
O=C(Nc1cccc(NC(=O)c2ccc([N+](=O)[O-])o2)c1)c1ccco1 | -5.4 | 7.5 | 72.0* | 11.1 | 66.6* | 65.8* | 67.2*
Nc1nc(-c2ccc(Br)s2)c(Br)s1 | 2.4 | 3.5 | 53.9* | 47.2 | 51.5* | 35.8* | -10.3
CCc1ccccc1OCC(=O)Nc1nc(-c2cccnc2)cs1 | -2.4 | -1.4 | 40.0 | 29.4 | 6.9 | 29.4 | ·
Cc1ccc(Cl)cc1N1CCN(C(=O)C(C)n2ncn3cccc3c2=O)CC1 (stereo not drawn) | -3.2 | -0.4 | -21.9 | -3.0 | -28.7 | · | ·
CCC(=O)Nc1nc(C)c(-c2csc(Nc3ccccn3)n2)s1 | 20.8 | 5.2 | 40.5* | 35.4 | 41.9* | 29.6 | 47.0*
Cc1ccc(S(=O)(=O)CCC(=O)OCC(=O)c2cc(C)ccc2C)cc1 | -3.5 | 2.4 | -2.1 | 3.1 | -2.2 | · | ·
O=c1c2ccccc2nc2c3ccccc3c(NCc3ccccn3)nn12 | 9.5 | 0.4 | 71.4* | 34.8 | 70.7* | 65.0* | 63.2*
C=CCn1c(SCc2c(F)cccc2Cl)nnc1-c1ccco1 | 1.9 | 2.5 | 41.0* | 45.5 | 50.6* | 37.0* | 23.2
C(/CCc1ccccc1)=N\Nc1nc2ccccc2[nH]1 | -0.3 | 5.4 | -0.1 | -10.3 | -3.1 | · | ·
Cc1nnc(Nc2ccccn2)c2ccccc12 | -0.8 | 1.3 | 66.3* | 46.4 | 84.7* | 70.5* | 82.6*
CC(=O)Nc1ccc(C(=O)OCc2ccc(Cl)c(Cl)c2)cc1 | 0.4 | 1.7 | 49.6* | 23.3 | 41.7* | 31.7* | -30.1
CCOC(=O)C1=CN(Cc2cccc(-c3ccc(F)cc3)c2)S(=O)(=O)N(C)C1C (stereo not drawn) | -0.9 | 1.0 | 19.8 | 38.1 | 2.7 | · | ·
O=C(c1ccccc1Br)N1CCN(c2ccccc2)CC1 | -1.6 | 0.5 | 85.5* | 26.7 | 0.7 | 15.3 | ·
Cc1ccccc1CS(=O)(=O)c1nnc([C@H](Cc2ccccc2)NC(=O)OC(C)(C)C)o1 | -7.2 | -4.7 | 71.7* | 32.9 | 67.9* | 51.3* | 50.1*
Cc1nn(-c2ccccc2)c2[nH]c(=O)c(CNCc3ccc4c(c3)OCO4)cc12 | 2.1 | -0.9 | 3.7 | 6.9 | 1.9 | · | ·
Cc1[nH]n(-c2ccccc2)c(=O)c1/C=N/NC(=O)c1ccccc1F | -0.2 | 0.4 | 9.4 | -0.3 | -2.3 | · | ·
c1csc(-c2nc3c4ccccc4c4ccccc4c3[nH]2)c1 | 2.5 | 4.3 | 40.9* | 31.9 | 58.5* | 21.1 | 29.4
C=CC[C@]12CC=CC(=O)[C@@]1(O)O[C@H](c1ccc(OC)c(OC)c1)[C@H]2C | -0.8 | 7.7 | 50.2* | 47.1 | 41.8* | 37.9* | 42.7*
O=C(Oc1ccc(C(=S)N2CCOCC2)cc1)c1ccc([N+](=O)[O-])cc1[N+](=O)[O-] | -3.1 | 2.6 | 34.9 | 34.5 | 4.4 | · | ·
CC[C@@H]1CC=C[C@H]2[C@H]1C(=O)N(Cc1ccccc1)[C@H]2c1ccc2ccccc2c1 | -4.0 | 2.0 | 41.3* | 42.9 | 45.0* | 26.4 | 37.7*
CCn1c(=O)n(CC)c2cc(N3CCCC3)c(NC(=O)c3ccccc3)cc21 | 4.5 | 0.7 | 24.5 | 22.0 | 10.7 | · | ·
SMILES | UPR XBP1 act | CHOP UPR activ | tim10-1 inh | tim23-1 inh | TIM10 inh | tim10-1 confirm | tim10 confirm
COc1ccc(-c2ncncc2-c2ccccc2)c(O)c1 | 1.4 | -1.1 | 16.9 | 8.8 | 7.7 | · | ·
CC(C)(C)c1ccc(-c2n[nH]c(=S)n2C2CCCC2)cc1 | -0.3 | 0.0 | 41.3* | 47.5 | 44.5* | 29.8* | 45.1*
CN1/C(=C\C(=O)Nc2cccc(Cl)c2)C(C)(C)c2ccccc21 | 0.4 | -0.3 | 40.5* | 46.8 | 40.5* | 34.0* | 42.9*
c1cc2c(cc1Nc1nc(-c3ccc4c(c3)OCO4)cs1)OCCO2 | 2.0 | 3.6 | 27.4 | 18.3 | 15.4 | · | ·
Oc1cccc(C=NCc2ccccc2)c1O | -2.9 | -1.0 | 11.4 | 22.2 | 4.1 | · | ·
O=C(C1=C(O)C(=O)N(c2ncccn2)C1c1ccc(Cl)cc1)c1ccco1 (stereo not drawn) | 0.4 | 0.6 | 10.6 | 17.1 | -2.3 | · | ·
COc1ccc(C(=O)O/N=C(\N)Cc2ccc([N+](=O)[O-])cc2)c(OC)c1 | 0.6 | 0.4 | 75.3* | 40.3 | 51.3* | 84.0* | 57.5*
COc1ccccc1NC(=O)C1CCCN1C(=O)Nc1ccc(F)cc1 (stereo not drawn) | 3.2 | -1.5 | -12.6 | -0.4 | -14.7 | · | ·
O=C1c2cccc3c([N+](=O)[O-])ccc(c23)C(=O)N1c1ccc(Cl)cn1 | -5.5 | 16.1 | 77.2* | 1.5 | 73.6* | 65.9* | 88.8*
CCC1CCCCN1C(=O)CSc1nnc(N)s1 (stereo not drawn) | -2.0 | 0.3 | 6.3 | 9.3 | -3.4 | · | ·
CN(CC(=O)Nc1cc(Cl)cc(Cl)c1)Cc1cccs1 | -0.3 | -2.4 | 32.9 | 39.1 | 17.2 | · | ·
O=S(=O)(Nc1ccccc1)c1ccc(F)cc1 | 0.9 | 1.2 | 5.9 | 11.3 | 0.9 | · | ·
COC(=O)c1ccc(C2Nc3cccc4cccc(c34)N2)cc1 | -3.1 | 0.4 | 19.4 | 4.3 | 8.0 | · | ·
CCOC(=O)N1CCN(c2ncnc3c2oc2nc(C(C)C)c4c(c23)CCC4)CC1 | -0.3 | 4.8 | 43.6* | 40.7 | 46.1* | 33.6* | 36.5*
O=c1c(Cl)c(NCc2ccc(F)cc2)cnn1C12CC3CC(CC(C3)C1)C2 | 3.0 | 0.6 | 47.0* | 44.1 | 52.4* | 38.4* | -1.7
Cc1cccc(NC(=S)N/N=C/c2ccc3c(c2)OCO3)c1 | 0.5 | 1.9 | 41.6* | 45.0 | 46.8* | 29.4 | 25.3
O=C(CN(CC1CCCO1)C(=O)CNS(=O)(=O)c1ccc(F)cc1)NC1CCCCC1 (stereo not drawn) | 2.2 | 0.4 | 0.4 | -0.4 | 7.3 | · | ·
